Rows were chosen to be rich in hits. Some 2% of all compounds tested hit in one or more screens of this group.
LGR2 antag = Drosophila LGR2 receptor signaling inhibition. 380,000 tested, 0.35% active. HEK293 LGR2, CRE-luciferase, bursicon-stimulated, 4 h. inhibition, % at 9.99 µM. AID 720647;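 active = drop in luminescence signal, shown as inhibition above about 50% in the replicate tests, limit read from the data, passing the limit was not always enough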;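 also: agonist challenge used bursicon conditioned medium at about half maximal strength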
CaV13 FRET inh = Primary screen for inhibitors of IQ motif and Ca2+-dependent inactivation inhibitor domain binding in CACNA1D, Förster resonance energy transfer in living cells, …. HEK cells, CFP/YFP FRET ICDI-IQ, plate reader, 10 min; percent FRET-ratio fall versus neutral wells. inhibition, % at 12.3 µM. 340,000 tested, 0.098% active. AID 743397;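 active = mean replicate inhibition of at least 30% and at least 1% of replicates passing that level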;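 also: 0% = median of the neutral control wells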
XiGFP reactiv = activators of X-chromosome reactivation in mouse fibroblasts. XiGFP mouse fibroblasts, % GFP-positive cells imaging, 3 d; cells co-treated with 5-aza-dC sensitizer; scaled so ellipticine positive control = 100%. activation, % at 7.58 µM. 360,000 tested, 0.055% active;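 active = mean normalized replicate activation at least 10% and every replicate at or above 10%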;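 also: 0% = median of on-plate neutral control wells and 100% = ellipticine 6 µM median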
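System: SV40-immortalized XiGFP fibroblast cells, line 68-5-11 / Incubation: 3-day compound exposure, then 15 min fixation at room temperature / Compound: single concentration per compound, delivered by pin transfer / Buffer or medium: DMEM plus 5-aza-dC sensitizer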
TROY signal inh = TROY signaling inhibition. Q293 LMP1-TROYcd NF-kB luciferase reporter, 4 h. inhibition, % at 10 µM. AID 1347056. 360,000 tested, 0.98% active;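 active = compounds whose plate-normalised and pattern-corrected inhibition of the luciferase reporter signal at the single screening dose is 50% or more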
TWEAK-Fn14 inh = inhibitors of TWEAK-Fn14 interaction signaling; inhibition, % at 10 µM; TWEAK-stimulated Fn14 reporter cells, luciferase luminescence, 8 h; 360,000 tested, 2% active; AID 1159606; in the data active = inhibition above about 50%
The depositor's hits bear a star; ? = inconclusive; nt = no result shown.

SMILES	LGR2 antag	CaV13 FRET inh	XiGFP reactiv	TROY signal inh	TWEAK-Fn14 inh
CCCCCCN1C=CC(=C2C(=O)c3ccccc3C2=O)C=C1	94*	-9	0	82*	97*
COc1ccccc1NS(=O)(=O)c1cccc(NC(=O)Nc2cccc(Cl)c2)c1	28	-4	0	51*	81*
C[C@H](CO)N1C[C@H](C)[C@@H](CN(C)Cc2ccc(Oc3ccccc3)cc2)Oc2ccc(NC(=O)Nc3ccc(C(F)(F)F)cc3)cc2CC1=O	36	nt	0	nt	nt
COc1ccccc1C(=O)NNC(=O)c1cccc(F)c1	2	-6	0	8	67*
Cn1cnc(S(=O)(=O)N[C@H]2C=C[C@@H](CC(=O)Nc3ccc(-c4ccccc4)cc3)O[C@H]2CO)c1	2	nt	0	nt	nt
COc1ccccc1NC(=O)c1cc2cc(Br)ccc2cc1O	45	-4	0	38	67*
COCC(=O)Nc1ccc2c(c1)[C@H]1C[C@H](CC(=O)NCc3ccccc3F)O[C@@H](CO)[C@H]1O2	-4	nt	0	nt	nt
O=[N+]([O-])c1ccc(Sc2ncccn2)c([N+](=O)[O-])c1	nt	-20	0	14	54*
CN1CCN(c2ccc(NC(=O)c3ccco3)cc2Cl)CC1	7	-3	0	50*	39
COc1ccc(C(=O)Nc2nnc(SCC(=O)NCc3ccco3)s2)c(OC)c1	?	nt	0	43	75*
CC(C)=CCC/C(C)=C/CNC(=O)CC1C[C@H](C(=O)N(C(C)C)C(C)C)[C@@]2(C)c3[nH]c4ccccc4c3CCN2C1=O (some centres not stated)	-3	-5	0	-6	37
CCCNC(=O)C[C@@H]1CC[C@@H]2[C@H](COc3ccc(NC(=O)c4cscn4)cc3C(=O)N2C)O1	3	nt	0	nt	nt
COc1ccc(OCc2cc(C(=O)N(C)C3CCOCC3)no2)c2ccccc12	-60	-3	0	-34	79*
CCN1C(=O)/C(=C/C=C2/SCCN2C)SC1=S	nt	-7	nt	29	68*
CCC(=O)OCCNc1cc(Sc2nc3ccccc3s2)c2nonc2c1[N+](=O)[O-]	34	-13	nt	9	18
CC(=O)Nc1nc(C)c(-c2csc(Nc3cccc([N+](=O)[O-])c3)n2)s1	16	nt	nt	37	59*
CN(C)c1ccc(NC(=O)C2C3C=CC(C3)C2C(=O)O)cc1 (configuration not stated)	-15	-20	0	-5	42
O=S(=O)(c1ccc(NC(=S)Nc2ccccc2)cc1)N1CCOCC1	-16	-2	0	-21	3
O=C(O)c1ccccc1N/N=C\c1ccnc2ccccc12	nt	-9	nt	48	90*
Cc1ccc(S(=O)(=O)Nc2ccc3c(c2)C(=O)N([C@H](C)CO)C[C@@H](C)[C@H](CN(C)C(=O)Nc2ccc(F)cc2)OCCCC[C@H](C)O3)cc1	24	nt	0	nt	nt
Cc1ccccc1C(=O)Oc1cc(N)n(S(=O)(=O)c2ccccc2)n1	3	9	0	25	55*
CCc1ccccc1S(=O)(=O)Cc1ccc(C(=O)N2CCN(c3ccccc3OC)CC2)o1	-5	55*	0	18	8
COc1ccc(C(=O)N2CCN(c3ncnc4c(-c5ccccc5)nsc34)CC2)cc1	nt	-5	nt	6	16
C[C@@H]1CN([C@@H](C)CO)C(=O)c2cccc(NC(=O)Nc3cccc4ccccc34)c2O[C@H]1CN(C)C(=O)Nc1ccc(F)cc1	11	nt	0	nt	nt
Cc1cccc(Nc2nc3c(S(=O)(=O)c4ccccc4)nnn3c3ccccc23)c1	0	-15	0	53*	-44
SMILES	LGR2 antag	CaV13 FRET inh	XiGFP reactiv	TROY signal inh	TWEAK-Fn14 inh
CCOC(=O)c1c(C)oc2c1c(C=NCc1ccccn1)c(O)c1ccccc12	nt	-6	0	33	29
COc1ccc2oc(=Nc3ccccc3)c(-c3nc4ccccc4[nH]3)cc2c1	-9	-10	1	36	56*
COc1ccc(S(=O)(=O)N(C)C[C@@H]2OCCCC[C@@H](C)Oc3ccc(NS(=O)(=O)c4ccc(C)cc4)cc3C(=O)N([C@H](C)CO)C[C@@H]2C)cc1	-4	nt	0	nt	nt
CNC(=O)C[C@H]1CC[C@H]2[C@H](COc3ccc(NC(=O)NCc4ccccc4)cc3C(=O)N2C)O1	1	nt	0	nt	nt
O=C(c1ccccc1)c1cnc(-c2ccc(Cl)cc2)s1	nt	-5	nt	15	62*
COCC#Cc1ccc2c(c1)O[C@@H](CN(C)C(=O)CN(C)C)[C@@H](C)CN([C@@H](C)CO)S2(=O)=O	1	nt	-1	nt	nt
COc1cccc(C2=NO[C@@H]3C(=O)N(Cc4ccccc4)C(=O)[C@H]23)c1OC	nt	-5	nt	-16	10
O=C(CNc1cccc([N+](=O)[O-])c1)N/N=C/c1ccc([N+](=O)[O-])o1	nt	4	0	-5	16
COc1ccc(CN(C)C[C@@H]2Oc3c(NS(=O)(=O)c4ccc(C)cc4)cccc3C(=O)N([C@@H](C)CO)C[C@@H]2C)cc1	-8	nt	-1	nt	nt
CC(C)C(=O)Nc1nnc(CSCc2ccccc2F)s1	nt	-4	nt	-15	-17
COc1cc2[nH]c(C(=O)Nc3ccc4c(c3)OCCO4)cc2c(OC)c1OC	1	-5	0	56*	71*
N#CCCN(C(=O)Nc1ccccc1)c1ccccc1	nt	-1	nt	-1	-3
O=C(c1ccncc1)N1CCN(c2cc(-c3ccccc3)nc3cc(-c4cccc(Cl)c4)nn23)CC1	-12	-5	0	23	70*
Cc1noc(C)c1S(=O)(=O)N(C)C[C@@H]1OCCCC[C@H](C)Oc2ccc(NC(=O)c3ccccc3)cc2C(=O)N([C@@H](C)CO)C[C@H]1C	-12	nt	0	nt	nt
C[C@@H]1CCCCO[C@H](CN(C)C)[C@H](C)CN([C@@H](C)CO)C(=O)c2cc(NC(=O)C3CCCCC3)ccc2O1	1	nt	0	nt	nt
COc1ccc(S(=O)(=O)Nc2ccc3c(c2)OCO3)cc1C	-4	-5	nt	13	-6
CCOC(=O)C1=C(C)NC(=O)NC1c1ccc(OCC(N)=O)cc1 (configuration not stated)	nt	nt	nt	nt	79*
O=C1C(C=Nc2ccccc2)=C(O)c2ccccc21	nt	-5	nt	53*	61*
CCCCN1C(C)=CC(=C2C(=O)c3ccccc3C2=O)C=C1C	60*	-7	0	60*	53*
COc1cc(NC(=O)c2ccccc2)c(OC)cc1NC(C)=O	nt	-5	nt	1	-4
